Experiments:
[1] = tested on: Mycobacterium tuberculosis; test: Inhibition of multidrug resistance efflux pump in Mycobacterium tuberculosis H37Rv assessed as ethidium bromide MIC at 4 ug/ml after 7 days by two-dimensional broth microdilution checkerboard assay; details: 168 h
[2] = tested on: Mycobacterium tuberculosis; test: Inhibition of multidrug resistance efflux pump in Mycobacterium tuberculosis H37Rv assessed as amikacin MIC at 32 ug/ml after 7 days by two-dimensional broth microdilution checkerboard assay; details: 168 h
[3] = tested on: Mycobacterium tuberculosis; test: Inhibition of multidrug resistance efflux pump in Mycobacterium tuberculosis H37Rv assessed as ofloxacin MIC at 128 ug/ml after 7 days by two-dimensional broth microdilution checkerboard assay; details: 168 h
[4] = tested on: Mycobacterium tuberculosis; test: Inhibition of multidrug resistance efflux pump in Mycobacterium tuberculosis H37Rv assessed as amikacin MIC at 64 ug/ml after 7 days by two-dimensional broth microdilution checkerboard assay; details: 168 h
[5] = tested on: Mycobacterium tuberculosis; test: Inhibition of multidrug resistance efflux pump in Mycobacterium tuberculosis H37Rv assessed as rifampin MIC at 8 ug/ml after 7 days by two-dimensional broth microdilution checkerboard assay; details: 168 h
[6] = tested on: Mycobacterium tuberculosis; test: Inhibition of multidrug resistance efflux pump in Mycobacterium tuberculosis H37Rv assessed as isoniazid MIC at 4 ug/ml after 7 days by two-dimensional broth microdilution checkerboard assay; details: 168 h
[7] = tested on: Mycobacterium tuberculosis; test: Inhibition of multidrug resistance efflux pump in Mycobacterium tuberculosis H37Rv assessed as reduction in rifampin MIC at 256 ug/ml after 7 days by two-dimensional broth microdilution checkerboard assay
Method in brief: (§1)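 M. tuberculosis H37Rv two-dimensional broth microdilution checkerboard. MICs of INH, RIF, AMK, OFX or EtBr were determined without and with graded sub-inhibitory compound concentrations, starting at ½ MIC. Where MIC was undeterminable, the highest concentration still permitting growth was taken as ½ MIC. FIC = MIC of antibacterial in combination / MIC alone. FIC ≤0.25 was scored as synergism and ≥2 as antagonism.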

[8] = tested on: Mycobacterium tuberculosis; test: Inhibition of multidrug resistance efflux pump in Mycobacterium tuberculosis H37Rv assessed as ofloxacin MIC at 256 ug/ml after 7 days by two-dimensional broth microdilution checkerboard assay; details: 168 h; method in brief: as §1
[9] = tested on: Mycobacterium tuberculosis H37Rv; test: Ratio of thioridazine to compound for Inhibition of multidrug resistance efflux pump in Mycobacterium tuberculosis H37Rv using ethidium bromide as substrate assessed as relative final fluorescence at 1/2 MIC by real-time fluorometry
Method in brief: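 H37Rv cells were loaded with EtBr at 0.5 µg/mL with test compound at ½ MIC. Where the MIC exceeded the testable range, the last determinable concentration was taken as ½ MIC. EtBr retention was followed by real-time fluorometry and expressed as relative final fluorescence (RFF), with verapamil and thioridazine as controls.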

[10] = tested on: Mycobacterium tuberculosis; test: Inhibition of multidrug resistance efflux pump in Mycobacterium tuberculosis H37Rv using ethidium bromide as substrate assessed as relative final fluorescence at 1/2 MIC by real-time fluorometry
[11] = tested on: Mycobacterium tuberculosis; test: Inhibition of multidrug resistance efflux pump in Mycobacterium tuberculosis H37Rv assessed as rifampin MIC at 4 ug/ml after 7 days by two-dimensional broth microdilution checkerboard assay; details: 168 h
[12] = tested on: Mycobacterium tuberculosis; test: Inhibition of multidrug resistance efflux pump in Mycobacterium tuberculosis H37Rv assessed as amikacin MIC at 256 ug/ml after 7 days by two-dimensional broth microdilution checkerboard assay; details: 168 h; method in brief: as §1
[13] = tested on: Mycobacterium tuberculosis; test: Inhibition of multidrug resistance efflux pump in Mycobacterium tuberculosis H37Rv assessed as ethidium bromide MIC at 256 ug/ml after 7 days by two-dimensional broth microdilution checkerboard assay; details: 168 h
[14] = tested on: Mycobacterium tuberculosis; test: Inhibition of multidrug resistance efflux pump in Mycobacterium tuberculosis H37Rv assessed as rifampin MIC at 256 ug/ml after 7 days by two-dimensional broth microdilution checkerboard assay; details: 168 h; method in brief: as §1
[15] = tested on: Mycobacterium tuberculosis; test: Inhibition of multidrug resistance efflux pump in Mycobacterium tuberculosis H37Rv assessed as reduction in rifampin MIC at 64 ug/ml after 7 days by two-dimensional broth microdilution checkerboard assay
[16] = tested on: Mycobacterium tuberculosis; test: Inhibition of multidrug resistance efflux pump in Mycobacterium tuberculosis H37Rv assessed as ofloxacin MIC at 64 ug/ml after 7 days by two-dimensional broth microdilution checkerboard assay; details: 168 h
[17] = tested on: Mycobacterium tuberculosis; test: Inhibition of multidrug resistance efflux pump in Mycobacterium tuberculosis H37Rv assessed as reduction in rifampin MIC at 32 ug/ml after 7 days by two-dimensional broth microdilution checkerboard assay; method in brief: as §1
[18] = tested on: Mycobacterium tuberculosis; test: Inhibition of multidrug resistance efflux pump in Mycobacterium tuberculosis H37Rv assessed as rifampin MIC at 32 ug/ml after 7 days by two-dimensional broth microdilution checkerboard assay; details: 168 h
[19] = tested on: Mycobacterium tuberculosis; test: Inhibition of multidrug resistance efflux pump in Mycobacterium tuberculosis H37Rv assessed as ethidium bromide MIC at 16 ug/ml after 7 days by two-dimensional broth microdilution checkerboard assay; details: 168 h
[20] = tested on: Mycobacterium tuberculosis; test: Inhibition of multidrug resistance efflux pump in Mycobacterium tuberculosis H37Rv assessed as ofloxacin MIC at 8 ug/ml after 7 days by two-dimensional broth microdilution checkerboard assay; details: 168 h
[21] = tested on: Mycobacterium tuberculosis; test: Inhibition of multidrug resistance efflux pump in Mycobacterium tuberculosis H37Rv assessed as ofloxacin MIC at 16 ug/ml after 7 days by two-dimensional broth microdilution checkerboard assay; details: 168 h
[22] = tested on: Mycobacterium tuberculosis; test: Inhibition of multidrug resistance efflux pump in Mycobacterium tuberculosis H37Rv assessed as isoniazid MIC at 256 ug/ml after 7 days by two-dimensional broth microdilution checkerboard assay; details: 168 h; method in brief: as §1
[23] = tested on: Mycobacterium tuberculosis; test: Inhibition of multidrug resistance efflux pump in Mycobacterium tuberculosis H37Rv assessed as amikacin MIC at 16 ug/ml after 7 days by two-dimensional broth microdilution checkerboard assay; details: 168 h
[24] = tested on: Mycobacterium tuberculosis; test: Inhibition of multidrug resistance efflux pump in Mycobacterium tuberculosis H37Rv assessed as amikacin MIC at 4 ug/ml after 7 days by two-dimensional broth microdilution checkerboard assay; details: 168 h
[25] = tested on: Mycobacterium tuberculosis; test: Inhibition of multidrug resistance efflux pump in Mycobacterium tuberculosis H37Rv assessed as isoniazid MIC at 128 ug/ml after 7 days by two-dimensional broth microdilution checkerboard assay; details: 168 h
[26] = tested on: Mycobacterium tuberculosis; test: Inhibition of multidrug resistance efflux pump in Mycobacterium tuberculosis H37Rv assessed as rifampin MIC at 128 ug/ml after 7 days by two-dimensional broth microdilution checkerboard assay; details: 168 h
[27] = tested on: Mycobacterium tuberculosis; test: Inhibition of multidrug resistance efflux pump in Mycobacterium tuberculosis H37Rv assessed as rifampin MIC at 64 ug/ml after 7 days by two-dimensional broth microdilution checkerboard assay; details: 168 h
[28] = tested on: Mycobacterium tuberculosis; test: Inhibition of multidrug resistance efflux pump in Mycobacterium tuberculosis H37Rv assessed as amikacin MIC at 128 ug/ml after 7 days by two-dimensional broth microdilution checkerboard assay; details: 168 h
[29] = tested on: Mycobacterium tuberculosis; test: Inhibition of multidrug resistance efflux pump in Mycobacterium tuberculosis H37Rv assessed as isoniazid MIC at 8 ug/ml after 7 days by two-dimensional broth microdilution checkerboard assay; details: 168 h
[30] = tested on: Mycobacterium tuberculosis; test: Inhibition of multidrug resistance efflux pump in Mycobacterium tuberculosis H37Rv assessed as ethidium bromide MIC at 32 ug/ml after 7 days by two-dimensional broth microdilution checkerboard assay; details: 168 h
[31] = tested on: Mycobacterium tuberculosis; test: Inhibition of multidrug resistance efflux pump in Mycobacterium tuberculosis H37Rv assessed as isoniazid MIC at 16 ug/ml after 7 days by two-dimensional broth microdilution checkerboard assay; details: 168 h
[32] = tested on: Mycobacterium tuberculosis; test: Inhibition of multidrug resistance efflux pump in Mycobacterium tuberculosis H37Rv assessed as ethidium bromide MIC at 8 ug/ml after 7 days by two-dimensional broth microdilution checkerboard assay; details: 168 h

| SMILES | MIC [1] | MIC [2] | MIC [3] | MIC [4] | MIC [5] | MIC [6] | RFU [10] | MIC [11] | MIC [16] | MIC [18] | MIC [19] | MIC [20] | MIC [21] | MIC [23] | MIC [24] | MIC [27] | MIC [29] | MIC [30] | MIC [31] | MIC [32] | other results |
| --- | --- | --- | --- | --- | --- | --- | --- | --- | --- | --- | --- | --- | --- | --- | --- | --- | --- | --- | --- | --- | --- |
| COc1ccc(N(CCC2CCCCN2C)C(C)C)cc1OC (racemic) | 12.5 µg/mL | 2 µg/mL | 2 µg/mL | 2 µg/mL | 0.25 µg/mL | 0.1 µg/mL | 0.84 | 0.25 µg/mL | 2 µg/mL | 0.25 µg/mL | 12.5 µg/mL | 2 µg/mL | 2 µg/mL | 2 µg/mL | 2 µg/mL | 0.25 µg/mL | 0.1 µg/mL | 12.5 µg/mL | 0.1 µg/mL | 12.5 µg/mL | fold change (FC) [7]: 164; MIC [8]: 1 µg/mL; Ratio IC50 [9]: 2; MIC [12]: 2 µg/mL; MIC [13]: 12.5 µg/mL; MIC [14]: < 0.0156 µg/mL; fold change (FC) [15]: 4; fold change (FC) [17]: 4; MIC [22]: 0.1 µg/mL; MIC [25]: 0.1 µg/mL; MIC [26]: 0.25 µg/mL; MIC [28]: 2 µg/mL |
| CSc1ccc2c(c1)N(CCC1CCCCN1C)c1ccccc1S2 (stereo unspecified) [THIORIDAZINE] | – | – | – | – | – | – | 0.27 | – | – | – | – | – | – | – | – | – | – | – | – | – | – |
| CN1CCCCC1CCn1ccc2ccc(Br)cc21 (racemic) | 12.5 µg/mL | 1 µg/mL | < 0.0156 µg/mL | > 0.0156 µg/mL | 0.25 µg/mL | 0.1 µg/mL | 1.22 | 0.5 µg/mL | < 0.0156 µg/mL | 0.0312 µg/mL | 12.5 µg/mL | 1 µg/mL | 1 µg/mL | 1 µg/mL | 1 µg/mL | < 0.0156 µg/mL | 0.1 µg/mL | 6.25 µg/mL | 0.1 µg/mL | 12.5 µg/mL | fold change (FC) [7]: >164; MIC [8]: < 0.0156 µg/mL; Ratio IC50 [9]: 2; MIC [12]: < 0.0156 µg/mL; MIC [13]: < 0.195 µg/mL; MIC [14]: < 0.0156 µg/mL; fold change (FC) [15]: >164; fold change (FC) [17]: 32; MIC [22]: < 0.00078 µg/mL; MIC [25]: < 0.0015 µg/mL; MIC [26]: < 0.0156 µg/mL; MIC [28]: < 0.0156 µg/mL |
| CN1CCCCC1CCn1c2ccccc2c2ccccc21 (racemic) | 12.5 µg/mL | 0.625 µg/mL | – | < 0.0156 µg/mL | 0.5 µg/mL | 0.1 µg/mL | 0.33 | 1 µg/mL | < 0.0156 µg/mL | 0.0625 µg/mL | 6.25 µg/mL | 1 µg/mL | 1 µg/mL | 1 µg/mL | 1 µg/mL | < 0.0156 µg/mL | 0.1 µg/mL | 1.56 µg/mL | 0.1 µg/mL | 12.5 µg/mL | fold change (FC) [15]: >64; fold change (FC) [17]: 16 |
| CN1CCCCC1CCn1cnc2ccccc21 (racemic) | 12.5 µg/mL | 1 µg/mL | 1 µg/mL | 1 µg/mL | 0.5 µg/mL | 0.1 µg/mL | 1 | 0.5 µg/mL | 1 µg/mL | 0.5 µg/mL | 12.5 µg/mL | 1 µg/mL | 1 µg/mL | 1 µg/mL | 1 µg/mL | 0.5 µg/mL | 0.1 µg/mL | 12.5 µg/mL | 0.1 µg/mL | 12.5 µg/mL | fold change (FC) [7]: >64; MIC [8]: < 0.0156 µg/mL; Ratio IC50 [9]: 2; MIC [12]: < 0.0156 µg/mL; MIC [13]: < 0.195 µg/mL; MIC [14]: < 0.0156 µg/mL; MIC [22]: < 0.00078 µg/mL; MIC [25]: 0.1 µg/mL; MIC [26]: 0.5 µg/mL; MIC [28]: 1 µg/mL |

Source: ChEMBL document CHEMBL3593164, “Rational Design and Synthesis of Thioridazine Analogues as Enhancers of the Antituberculosis Therapy” (J Med Chem, 2015)
